Experimental data: ChEMBL document CHEMBL4396895, “Identification and Optimization of Novel Cathepsin C Inhibitors Derived from EGFR Inhibitors” (J Med Chem, 2019)
Active and inactive are the calls of the source. No cut-off for these calls is given here.

What was measured:
Cathepsin B = Cathepsin B (Homo sapiens, UniProt P07858); assay: Inhibition of recombinant human C-terminal polyhistidine-tagged cathepsin B (Arg18 to Ile339 residues) expressed in HEK293 cells using Z-Leu-Arg-AMC as substrate preincubated for 30 mins followed by substrate addition and measured after 30 mins
In short: (§1)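 Recombinant human cathepsin was preincubated with compound for 30 min at RT, then reacted with substrate for 30 min. CatB and CatL were read with Z-Leu-Arg-AMC (Ex 380/Em 460 nm). CatS was read with MCA-Arg-Pro-Lys-Pro-Val-Glu-Nva-Trp-Arg-Lys(DNP)-NH2 (Ex 320/Em 405 nm). E-64 served as inhibitor control.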

Cytochrome P450 3A4 = Cytochrome P450 3A4 (Homo sapiens, UniProt P08684); assay: Inhibition of CYP3A4 (unknown origin); format: ADME
In short: (§2)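 Tested against recombinant human cytochrome P450 isoforms 1A2, 2D6, 3A4, 2C9 and 2C19.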

Dipeptidyl peptidase 1 [1] = target: T1, Dipeptidyl peptidase 1 (Homo sapiens, UniProt P53634); assay: Inhibition of CatL-activated recombinant human C-terminal His10-tagged cathepsin C (25 to 463 residues) expressed in mouse myeloma cells using Gly-Phe-AFC as substrate preincubated for 3 hrs followed by substrate addition and measured after 60 mins; format: cell-free
In short: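 Activated rhCatC was diluted to 4.4 nM in 25 mM MES, 50 mM NaCl, 5 mM DTT, 0.01% Triton X-100, pH 6.0. It was preincubated with compound (added in 10% DMSO) for 3 h at RT. Gly-Phe-AFC was then added to 100 μM final and read as fluorescence after 60 min. IC50 came from a sigmoidal nonlinear fit; values are means of at least two experiments.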

Procathepsin L = Procathepsin L (Homo sapiens, UniProt P07711); assay: Inhibition of recombinant human C-terminal His6-tagged cathepsin L (Glu113 to Val333 and Ala114 to Val333 residues) expressed in mouse myeloma cells using Z-Leu-Arg-AMC as substrate preincubated for 30 mins followed by substrate addition and measured after 30 mins; in short: as §1
Cytochrome P450 2D6 = Cytochrome P450 2D6 (Homo sapiens, UniProt P10635); assay: Inhibition of CYP2D6 (unknown origin); format: ADME; in short: as §2
Dipeptidyl peptidase 1 [2] = target: T1, Dipeptidyl peptidase 1; assay: Inhibition of cathepsin C in human THP1 cells using H-Gly-Phe-AFC as substrate preincubated for 4 hrs followed by substrate addition and measured after 60 mins; format: cell-based
In short: (§3)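 THP1 or U937 cells, grown in RPMI 1640 with 10% FBS, were seeded at 1.0 × 10^6/mL. They were preincubated with threefold serial dilutions of compound for 4 h at 37 °C. H-Gly-Phe-AFC was then added from a 100 μM solution and fluorescence was read after 60 min at 37 °C. Values are means of at least two experiments.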

Cytochrome P450 1A2 = target: T2, Cytochrome P450 1A2 (Homo sapiens, UniProt P05177); assay: Inhibition of CYP1A2 (unknown origin); format: ADME; in short: as §2
T2 sequence (P05177 whole entry): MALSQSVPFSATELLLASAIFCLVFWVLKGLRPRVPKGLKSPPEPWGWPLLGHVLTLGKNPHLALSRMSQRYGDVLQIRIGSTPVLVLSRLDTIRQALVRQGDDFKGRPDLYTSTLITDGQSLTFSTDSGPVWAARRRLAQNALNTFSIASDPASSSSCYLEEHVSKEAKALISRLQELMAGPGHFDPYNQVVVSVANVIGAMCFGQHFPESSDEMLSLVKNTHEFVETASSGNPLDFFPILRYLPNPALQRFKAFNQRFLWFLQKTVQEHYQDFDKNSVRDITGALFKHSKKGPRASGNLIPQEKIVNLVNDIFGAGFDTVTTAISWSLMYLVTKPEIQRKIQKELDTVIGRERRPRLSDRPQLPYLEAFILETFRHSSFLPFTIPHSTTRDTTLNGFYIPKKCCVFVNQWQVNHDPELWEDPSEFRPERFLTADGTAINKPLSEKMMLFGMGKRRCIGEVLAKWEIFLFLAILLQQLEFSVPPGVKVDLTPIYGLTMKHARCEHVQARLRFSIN

Dipeptidyl peptidase 1 [3] = target: T1, Dipeptidyl peptidase 1; assay: Inhibition of cathepsin C in human U937 cells using H-Gly-Phe-AFC as substrate preincubated for 4 hrs followed by substrate addition and measured after 60 mins; format: cell-based; in short: as §3
Cytochrome P450 2C19 = Cytochrome P450 2C19 (Homo sapiens, UniProt P33261); assay: Inhibition of CYP2C19 (unknown origin); format: ADME; in short: as §2
[4] = Intrinsic clearance in mouse liver microsomes assessed per mg protein measured after 60 mins in presence of NADPH by LC-MS/MS analysis; format: ADME, Microsome; conditions: read-out: CLH
[5] = Intrinsic clearance in human liver microsomes assessed per mg protein measured after 60 mins in presence of NADPH by LC-MS/MS analysis; format: ADME, Microsome; conditions: read-out: CLH
[6] = target: T3, Epidermal growth factor receptor (Homo sapiens, UniProt P00533); assay: Inhibition of EGFR (unknown origin) up to 10 uM using biotin-labelled peptide as substrate preincubated for 2 hrs followed by substrate addition and measured after 30 mins by HTRF FRET assay
In short: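 EGFR WT was used at 0.1 nM final in 50 mM HEPES pH 7.0, 0.02% NaN3, 0.01% BSA, 0.1 mM orthovanadate, 10 mM MgCl2, 2.5 mM DTT, 6.25 nM SEB. It was preincubated with compound for 2 h. Biotin-peptide (1.4 μM) and ATP (20 μM) were then added for 30 min at RT. Read-out was HTRF/TR-FRET (Ex 320, Em 615/665 nm) with a sigmoidal curve fit.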

Cytochrome P450 2C9 = Cytochrome P450 2C9 (Homo sapiens, UniProt P11712); assay: Inhibition of CYP2C9 (unknown origin); format: ADME; in short: as §2
[7] = Intrinsic clearance in rat liver microsomes assessed per mg protein measured after 60 mins in presence of NADPH by LC-MS/MS analysis; format: ADME, Microsome; conditions: read-out: CLH
Cathepsin S = Cathepsin S (Homo sapiens, UniProt P25774); assay: Inhibition of recombinant human C-terminal polyhistidine-tagged cathepsin S (Met1 to Ile331 residues) expressed in HEK293 cells using MCA-Arg-Pro-Lys-Pro-Val-Glu-NVAL-Trp-Arg-Lys(DNP)-NH2 as substrate preincubated for 30 mins followed by substrate addition and measured after 30 mins; in short: as §1
[8] = target: T3, Epidermal growth factor receptor; assay: Inhibition of EGFR (unknown origin) using biotin-labelled peptide as substrate preincubated for 2 hrs followed by substrate addition and measured after 30 mins by HTRF FRET assay
Mus musculus [9] = assay: Protection against C57BL/6 mouse model of caerulein-induced acute pancreatitis at 20 mg/kg, po pretreated twice daily for 6 days followed by caerulein-challenge at 1 hr interval for 8 hrs and measured 1 hr post-last caerulein-challenge by H and E staining-based histological analysis
Mus musculus [10] = assay: Protection against C57BL/6 mouse model of caerulein-induced acute pancreatitis assessed as reduction in CatC activity at 20 mg/kg, po pretreated twice daily for 6 days followed by caerulein-challenge at 1 hr interval for 8 hrs and measured 1 hr post-last caerulein-challenge

IC50 (Cathepsin B) [µM]	IC50 (Cytochrome P450 3A4) [µM]	IC50 (Dipeptidyl peptidase 1 [1]) [µM]	IC50 (Procathepsin L) [µM]	IC50 (Cytochrome P450 2D6) [µM]	IC50 (Dipeptidyl peptidase 1 [2]) [µM]	IC50 (Cytochrome P450 1A2) [µM]	IC50 (Dipeptidyl peptidase 1 [3]) [µM]	IC50 (Cytochrome P450 2C19) [µM]	microsomal CLint [4] [µL/min/mg]	microsomal CLint [5] [µL/min/mg]	inhibition [6]	IC50 (Cytochrome P450 2C9) [µM]	microsomal CLint [7] [µL/min/mg]	IC50 (Cathepsin S) [µM]	IC50 [8] [µM]	SMILES	Activity (Mus musculus [9])	Activity (Mus musculus [10])
3 to 10	> 10	0.044	3 to 10	> 10	0.0123	8.75	0.0408	9.91	26.7	4.3	inactive	> 10	23.1	> 10		C=CC(=O)Nc1cc(Oc2nc(Nc3ccc(N4CCN(C)CC4)cc3OC)ccc2N2CCCC2)ccc1C		
3 to 10	> 10	0.059 to 0.0593	> 10	> 10	0.0039	> 10	0.0059	> 10	4	1.9	inactive	> 10	10	> 10		C=CC(=O)Nc1cc(Oc2nc(Nc3ccc(N4CCN(C)CC4)cc3OC)ccc2N2CCOCC2)ccc1C		
		0.81					0.537 to 0.538		26.3	5.4	inactive		39.7		> 10	C=CC(=O)Nc1cccc(Oc2nc(Nc3ccc(N4CCN(C)CC4)cc3OC)ccc2Cl)c1		
																N#Cc1ccc(-c2ccc(C[C@@H](C#N)NC(=O)C3(N)CCOCC3)cc2)cc1	Active	Active
